Source: article PMC3099401 (Journal of agricultural and food chemistry, 2011)

Tests used:
neuroblastoma cells [1] = assay: In vitro cell viability; assay type: cell-based; conditions: 4 days, normalized to DMSO controls; for effect on viability: 100 and 200 μM
NGP neuroblastoma cells = assay: Calcium imaging with fura-2, NGP; assay type: cell-based; conditions: 100 μM
[2] = test system: SK-N-AS neuroblastoma cells; assay: In vivo efficacy, SK-N-AS xenograft mouse model; set-up: species or system athymic nu/nu mice
neuroblastoma cells [3] = assay: Cellular uptake by live-cell multiphoton microscopy; assay type: cell-based; conditions: 37°C
In short: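 Live neuroblastoma cells in HBSS kept at 37°C on a stage incubator. Two-photon imaging used 765 nm Ti:Sapphire excitation, a 20× objective and a GaAsP photon-counting detector, with 1024×1024 images at identical laser power. Imaging ran from 90 s (the earliest possible) and at 5 min after adding 100 μM test compound, then again 5 min after an HBSS wash and after re-addition.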

[4] = test system: SK-N-AS neuroblastoma cells; assay: Calcium imaging with fura-2, SK-N-AS; assay type: cell-based; conditions: 100 μM

In the case of `O=C(O)[C@H]1O[C@@H](Oc2cc(O)cc(/C=C/c3ccc(O)cc3)c2)[C@H](O)[C@@H](O)[C@@H]1O` [3-Glu-Res, 3-O-glucuronidated Res], the effect on viability (neuroblastoma cells [1]) is reported as “no effect on viability”.
With `O=C(O)[C@H]1O[C@@H](Oc2ccc(/C=C/c3cc(O)cc(O)c3)cc2)[C@H](O)[C@@H](O)[C@@H]1O` [4′-Glu-Res, 4′-O-glucuronidated Res] the effect on viability (neuroblastoma cells [1]) was “no effect on viability”.
`Oc1ccc(/C=C/c2cc(O)cc(O)c2)cc1` [Res, resveratrol] was tested, and the “change in [Ca^2+]i (fura-2 fluorescence)” value (NGP neuroblastoma cells) was “rise in [Ca^2+]i”, the tumor regression ([2]; direct injection into the tumor, 250mg/kg, block copolymer formulation) was “regression of the tumor was then observed” and the “tumor inhibition compared to vehicle-treated controls” value ([2]; peri-tumor, 5 injections of 200 μL R-P104 (approx. 5.0 mg Res each) over two weeks) was “about 88%”. For the same molecule, the “reduction of the number of viable cells” value (neuroblastoma cells [1]; 100 μM) was ~85%, the “cellular uptake (cellular fluorescence, excited at 765 nm)” value (neuroblastoma cells [3]; 100 μM, HBSS) was “enters and then permeates throughout the cell” and the “time after addition until cells become brightly fluorescent” value (neuroblastoma cells [3]; earliest time point that can be taken) was ≤ 90 s. For the same molecule, the “change in [Ca^2+]i (fura-2 fluorescence)” value [4] was “rise in [Ca^2+]i”.
With `O=S(=O)(O)Oc1cc(O)cc(/C=C/c2ccc(O)cc2)c1` [monosulf-Res, Res 3-O-sulfate] the effect on viability (neuroblastoma cells [1]) was “no effect on viability”.
